Experimental data of several laboratories.
Protocols differ between the studies behind these lines. Converted amounts (≈) assume the structure as drawn.

| SMILES | target or system | assay | system | setting | endpoint | result |
| --- | --- | --- | --- | --- | --- | --- |
| Nc1sc(-c2ccccc2)cc1C(=O)NCc1ccccc1 | Mycobacterium tuberculosis | microbial growth, resazurin | H37RV |  | MIC | 325 µM (≈ 100 µg/mL) |
| COc1ccc(NC(=O)c2c(Nc3ccccc3)sc(C#N)c2NC(=O)CNc2ccc([N+](=O)[O-])cc2)cc1 | HepG2 | cell growth or viability, SRB |  | 1 µM, 48 h | viability | 68.4% |
| CCOC(=O)c1ccc(-n2c(C)cc(C)c(C#N)c2=O)cc1 | HepG2 | cell growth or viability, MTT |  | 12.5 µM, 24 h | viability | 76.1% |
| COc1ccc(NC(=O)c2c(Nc3ccccc3)sc(C(=O)NN=Cc3ccccc3)c2NC(C)=O)cc1 | HepG2 | cell growth or viability, SRB |  | 10 µM, 48 h | viability | 65.3% |
| Nc1sc(-c2ccccc2)cc1C(=O)NC12CC3CC(CC(C3)C1)C2 | Mycobacterium tuberculosis | microbial growth, resazurin | H37RV |  | MIC | > 200 µM |
| c1ccc(C2CCN(c3nc(-c4cnn5cccnc45)nc4ccccc34)C2)nc1 (centres unmarked) | Trypanosoma cruzi | parasite growth, imaging | U2OS | intracellular, amastigote | IC50 | 1110 nM |
| CCN1CCc2c(sc(N)c2C(=O)NCc2ccccc2)C1 | Mycobacterium tuberculosis | microbial growth, resazurin | H37RV |  | MIC | > 300 µM |
| Fc1cccc(Nc2nc(-c3ccccn3)nc3ccccc23)c1 | Trypanosoma cruzi | parasite growth, imaging | U2OS | intracellular, amastigote | IC50 | 1500 nM |
| CCN1CCc2c(sc(N)c2C(=O)NCc2ccc(C)cc2)C1 | Mycobacterium tuberculosis | microbial growth, resazurin | H37RV |  | MIC | > 300 µM |
| COc1ccc(NC(=O)c2c(Nc3ccccc3)sc(C(=O)NN=Cc3ccc(C)cc3)c2NC(C)=O)cc1 | HepG2 | cell growth or viability, SRB |  | 0.1 µM, 48 h | viability | 89.2% |
| CCOC(=O)c1ccc(NC(=O)C2=C3C(=Nc4ccccc43)NC2=O)cc1 | HepG2 | cell growth or viability, MTT |  | 12.5 µM, 24 h | viability | 68.1% |
| CCN1CCc2c(sc(NC(=O)c3cc(C(F)(F)F)cc(C(F)(F)F)c3)c2C(=O)NCc2ccc(C)cc2)C1 | Mycobacterium tuberculosis | microbial growth, resazurin | H37RV |  | MIC | 350 µM (≈ 199 µg/mL) |
| COc1ccc(NC(=O)c2c(Nc3ccccc3)sc(C#N)c2NC(=O)CNc2ccccc2[N+](=O)[O-])cc1 | HepG2 | cell growth or viability, SRB |  | 10 µM, 48 h | viability | 84.6% |
| CCOC(=O)c1ccc(-n2c(C)cc(/C=C/c3ccc(OCC)cc3)c(C#N)c2=O)cc1 | HepG2 | cell growth or viability, MTT |  | 50 µM, 24 h | viability | 53.1% |
| COc1ccc(NC(=O)c2c(Nc3ccccc3)sc(C(=O)NN=Cc3ccc(Cl)cc3)c2NC(C)=O)cc1 | HepG2 | cell growth or viability, SRB |  | 0.1 µM, 48 h | viability | 92.3% |
| CCOC(=O)c1ccc(-n2c(C)cc(/C=C/c3ccc(OC)cc3)c(C#N)c2=O)cc1 | HepG2 | cell growth or viability, MTT |  | 25 µM, 24 h | viability | 72.6% |
| Fc1cccc(F)c1-c1nc(N2CCC(c3ccccn3)C2)c2ccccc2n1 (centres unmarked) | Trypanosoma cruzi | parasite growth, imaging | U2OS | intracellular, amastigote | IC50 | 9700 nM |
